This is a sample that favours compounds with a hit; in the whole collection about 2.6% have one here.
NPY1 pot ag: human NPY-Y1 potentiation or agonism, primary screen; actives 0.37% (n = 220,000); AID 1304; activation, % at 3.6 µM; P25929; NPY-Y1 expressing cells, potentiator/agonist activation; in the data active means activation above about 33%, passing the limit was not always enough;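 further: cells stimulated with NPY at EC10 then isoproterenol at EC100; 0% = low agonist plus stimulus and 100% = saturating agonist plus stimulus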
NPY-Y2 antag: antagonists of human neuropeptide Y receptor Y2; P49146; NPY-Y2 expressing cells, antagonist mode; inhibition, % at 2.7 µM; actives 0.99% (n = 140,000); AID 793;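 further: 0% = vehicle with agonist challenge and 100% = reference antagonist with challenge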
Target sequence (P49146 whole entry, looked up): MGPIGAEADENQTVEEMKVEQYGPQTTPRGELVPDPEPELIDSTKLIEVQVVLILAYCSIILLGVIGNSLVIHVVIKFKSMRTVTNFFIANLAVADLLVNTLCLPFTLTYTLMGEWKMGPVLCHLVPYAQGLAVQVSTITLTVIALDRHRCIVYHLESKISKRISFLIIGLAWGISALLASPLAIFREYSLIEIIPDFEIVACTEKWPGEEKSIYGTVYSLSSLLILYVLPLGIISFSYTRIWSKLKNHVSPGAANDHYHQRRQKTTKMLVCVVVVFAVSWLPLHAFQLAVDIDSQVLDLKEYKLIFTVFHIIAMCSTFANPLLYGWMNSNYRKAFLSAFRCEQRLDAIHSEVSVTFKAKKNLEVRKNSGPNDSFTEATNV
NPY-Y1 antag: NPY-Y1 (human) receptor antagonism; actives 1% (n = 200,000); HEK293-CNG Y1 cells, membrane potential fluorescence; NPY at EC95, then isoproterenol; inhibition, % at 3.6 µM; P25929;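 active means inhibition above the campaign mean inhibition of all tested compounds plus 3 SD, cut at about 20% in these data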;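 further: 0% = DMSO wells given NPY plus isoproterenol and 100% = isoproterenol alone without NPY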
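Test system – HEK293 Y1/CNG channel cell line · Also added – NPY agonist 25 nM, then isoproterenol 1 µM plus Ro 20-1724 25 µM · Compound dosing – one concentration, 3.6 µM, in 0.4% DMSO · Schedule – compound incubation 1 h at room temperature, readout 45 min post-stimulation · Technique – fluorescence, membrane potential probe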
MT stabilizer: stabilizes microtubules in HeLa cells; % tubulin-high responders, % at 10 µM; actives 0.83% (n = 200,000); HeLa tubulin immunostaining HCS, 24 h; share of cells brighter than vehicle mean+2SD;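 active means plate Z-score above 3 for both tubulin-high and condensed-nucleus cell shares, with cell loss under 80%, at 10 µM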;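 further: anti alpha tubulin signal scored within the nucleus-defined area of each cell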
NPY2 pot ag: potentiates or activates human NPY-Y2 receptor. activation, % at 3.6 µM. P49146. cells expressing NPY-Y2, potentiator/agonist read-out. actives 0.45% (n = 220,000); in the data active means activation above about 27%;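 further: cells stimulated with NPY near EC25 plus isoproterenol at EC100; 0% = vehicle plus submaximal agonist and 100% = vehicle plus saturating agonist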
b-catenin transl: alters nuclear translocation of beta-catenin in HeLa cells | AID 1665 | nuclear translocation activity, % at 5 µM | actives 0.3% (n = 190,000) | immunofluorescence imaging;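 active means nuclear translocation activity above 50% at 5 µM, with a well cell count of 50 or more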;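 further: per-cell ratio of nuclear to cytoplasmic median beta-catenin stain intensity; plate controls were DMSO negative control for no effect and GSK-3 inhibitor IX positive control for full effect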
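Test system: human HeLa cells, endogenous beta-catenin. Times: 24 h compound exposure, 37°C. Measured by: beta-catenin immunofluorescence imaging with DAPI.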
NPY1 antag conf: confirmation of human neuropeptide Y receptor Y1 antagonists | shares compounds with NPY-Y1 antag | HEK293-CNG NPY-Y1, membrane potential fluorescence, cAMP; NPY challenge against isoproterenol-raised cAMP | inhibition, % at 3.6 µM | actives 21% (n = 1,200) | AID 1254; in the data active means inhibition above about 20%;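 further: 0% = vehicle with agonist plus stimulus and 100% = stimulus alone without agonist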
NPY2 antag ctr: antagonizes human NPY-Y2, counter-screen to NPY-Y1 antagonists. shares compounds with NPY-Y1 antag. HEK293 NPY-Y2 CNG membrane potential fluorescence, antagonism; cells given NPY, then isoproterenol. inhibition, % at 3.6 µM. actives 28% (n = 1,200);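 further: 0% = DMSO with agonist challenge and 100% = reference antagonist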
An asterisk follows results filed as active; . = not tested or not shown. Unless noted, no stated cut-off is given here; in the data, active means inhibition above about 17%; inactive means the rest.

SMILES	NPY1 pot ag	NPY-Y2 antag	NPY-Y1 antag	MT stabilizer	NPY2 pot ag	b-catenin transl	NPY1 antag conf	NPY2 antag ctr
CO/N=C/C1CCN(c2ncc(C(F)(F)F)cc2Cl)C1=O (centres undefined)	-12	.	0	2	4	2	.	.
Cc1ccc(Nc2nc(N)nc(-c3oc4ccccc4c3C)n2)cc1	-19	.	24*	7	-30	49	6	30*
CCCCNc1nc2ccccc2n1CC(=O)N1CCc2ccccc2C1	-33	15	23*	5	-9	-2	9	9
O=S(=O)(c1ccc(N2CCC(c3ccc(Cl)cc3)=N2)cc1)N(CCO)CCO	17	2	-3	2	15	-2	.	.
COC(=O)c1sc(S(=O)(=O)NC(C)C(=O)O)c(C(=O)OC)c1C (centres undefined)	9	.	0	3	4	-4	.	.
CC(Sc1nnc(-c2cccs2)n1Cc1ccccc1)C(=O)NCc1ccc2c(c1)OCO2 (centres undefined)	3	15	24*	2	9	.	7	7
CCOc1ccccc1NC(=O)NCc1ccco1	-3	.	.	.	7	0	.	.
CCOC(=O)C1(CCc2ccccc2)CCN(Cc2c(O)cccc2OC)CC1	-33	.	33*	2	-11	0	27*	25*
COc1ccc(-c2nnc3sc(C4CCCCC4)nn23)cc1OC	-80	16	33*	4	-40	-3	24*	38*
COc1cc(NC(=O)C2COc3ccccc3O2)c(OC)cc1Cl (centres undefined)	-94	13	31*	5	-33	-2	10	12
Cc1cc(NC(=O)/C=C/c2ccccc2)c(C(C)C)cc1O	-17	.	28*	3	-18	-1	25*	24*
Cc1cc(=O)oc2cc(OCc3nnc(-c4ccccc4Br)o3)ccc12	-6	13	26*	12	-5	1	4	8
CC(C)c1nc(SCc2c(F)cccc2Cl)c2c(=O)n(C)c(=O)n(C)c2n1	2	1	-1	9	-3	0	.	.
COc1ccc(CN2C(=O)c3ccccc3C2C(=O)NC2CCCCCC2)c(OC)c1 (centres undefined)	-15	.	24*	2	-5	2	4	6
Cc1nn(-c2ccccc2)c2nc(N)c(C#N)c(-c3ccc(F)cc3)c12	-29	4	23*	10	-18	3	4	16
COc1ccc(N2CC(NC(=O)NCC(C)C)CC2=O)cc1 (centres undefined)	-7	1	3	3	-7	0	.	.
Cc1ccc(COC(=O)c2nn(-c3ccccc3)nc2N)cc1	-57	.	29*	3	-36	1	23*	15
CN1CCN(C(=O)CCc2nc3ccccc3n2-c2ccccc2)CC1	-11	1	3	2	8	.	.	.
CCCc1nc(SCC(=O)Nc2cc(C)on2)c2ccccc2n1	-22	5	0	3	-34	-2	.	.
N#Cc1nc(-c2ccc(F)cc2)oc1NCc1cccc2c1OCO2	-25	15	22*	4	-9	6	16	15
CCOC(=O)COc1cc(N2C(=O)CSCC2=O)c(Cl)cc1Cl	-6	2	0	2	-25	.	.	.
CCN(CC)c1ncnc2scc(C3COc4ccccc4O3)c12 (centres undefined)	-36	15	38*	3	-16	-4	16	8
Cc1ccccc1CSCCNC(=O)CSCc1ccc([N+](=O)[O-])cc1	-19	6	20*	2	-4	0	2	8
COc1cccc(-c2cc(C(=O)Nc3ccc4c(c3)OCCO4)c3ccccc3n2)c1	-11	4	3	3	-5	6	.	.
OC1(c2ccc(Br)cc2)CN(c2ccccc2)C2=[N+]1CCS2 (centres undefined)	8	.	3	3	16	0	.	.
CC(NC(=O)OCc1ccccc1)C(=O)NCC(=O)NC(Cc1ccc(OC(C)(C)C)cc1)C(=O)OC(C)(C)C (centres undefined)	-5	0	-1	3	8	0	.	.

Assay outcomes (PubChem)
